Converted amounts (≈) assume the structure as drawn.
How the values were obtained:
Type in all cases: functional
[1] = tested on: Staphylococcus aureus; assay: Antimicrobial activity against methicillin-resistant Staphylococcus aureus after 24 hrs by broth microdilution method
Outline: (§1)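 Clinical isolates came from blood, body fluids, genital secretions, pus or sputum, identified conventionally or by Vitek. MICs were run by CLSI M7-A6 broth microdilution in Mueller-Hinton broth with 5 × 10^5 CFU/ml inoculum. Agents were twofold serially diluted, starting from 10% DMSO. Drug-free and uninoculated controls were included. Plates were incubated aerobically at 37°C for 24 h; MIC is the lowest concentration giving no visible growth.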

[2] = tested on: Mammaliicoccus sciuri; assay: Bactericidal activity against methicillin-resistant coagulase-negative Staphylococcus sciuri after 24 hrs by plate counting method
Outline: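 Clinical staphylococcal isolates from patient body fluids, blood, genital secretions, pus or sputum; species by conventional methods or Vitek. Twofold dilutions in Mueller-Hinton broth, inoculum 5 × 10^5 CFU/ml, 37°C aerobic 24 h (CLSI M7-A6 microdilution). About 100 μl from each well without visible growth spread on MHA; 37°C 24 h. MBC = lowest concentration giving no growth on agar.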

[3] = tested on: Staphylococcus aureus; assay: Antimicrobial activity against methicillin-susceptible Staphylococcus aureus assessed as resistant isolates after 24 hrs by broth microdilution method
[4] = tested on: Staphylococcus epidermidis; assay: Antimicrobial activity against methicillin-susceptible coagulase-negative Staphylococcus epidermidis assessed as resistant isolates after 24 hrs by broth microdilution method
[5] = tested on: Staphylococcus simulans; assay: Antimicrobial activity against methicillin-susceptible coagulase-negative Staphylococcus simulans assessed as susceptible isolates after 24 hrs by broth microdilution method
Outline: (§2)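 Clinical isolates from blood, body fluids, pus, sputum or genital secretions, identified conventionally or by Vitek, were tested alongside ATCC 29213 and ATCC 12228 controls. CLSI M7-A6 broth microdilution in Mueller-Hinton broth used twofold dilutions from a 10% DMSO solution and 5 × 10^5 CFU/ml inoculum. Drug-free and uninoculated wells served as controls; incubation was aerobic at 37°C for 24 h. MIC was the lowest concentration with no visible growth.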

[6] = tested on: Mammaliicoccus sciuri; assay: Antimicrobial activity against methicillin-susceptible coagulase-negative Staphylococcus sciuri assessed as susceptible isolates after 24 hrs by broth microdilution method; outline: as §2
[7] = tested on: Staphylococcus hominis; assay: Antimicrobial activity against methicillin-susceptible coagulase-negative Staphylococcus hominis assessed as intermediate resistant isolates after 24 hrs by broth microdilution method; settings: pooled result: one value given for 5 cell lines, strains, targets or settings
[8] = tested on: Staphylococcus epidermidis; assay: Bactericidal activity against methicillin-resistant coagulase-negative Staphylococcus epidermidis after 24 hrs by plate counting method
[9] = tested on: Staphylococcus haemolyticus; assay: Bactericidal activity against methicillin-resistant coagulase-negative Staphylococcus haemolyticus after 24 hrs by plate counting method
[10] = tested on: Staphylococcus epidermidis; assay: Antimicrobial activity against methicillin-resistant coagulase-negative Staphylococcus epidermidis after 24 hrs by broth microdilution method; outline: as §1
[11] = tested on: Staphylococcus epidermidis; assay: Antimicrobial activity against methicillin-resistant coagulase-negative Staphylococcus epidermidis assessed as resistant isolates after 24 hrs by broth microdilution method
[12] = tested on: Mammaliicoccus sciuri; assay: Antimicrobial activity against methicillin-resistant coagulase-negative Staphylococcus sciuri assessed as resistant isolates after 24 hrs by broth microdilution method
[13] = tested on: Staphylococcus simulans; assay: Antimicrobial activity against methicillin-resistant coagulase-negative Staphylococcus simulans assessed as intermediate resistant isolates after 24 hrs by broth microdilution method
[14] = tested on: Staphylococcus simulans; assay: Antimicrobial activity against methicillin-resistant coagulase-negative Staphylococcus simulans assessed as susceptible isolates after 24 hrs by broth microdilution method
[15] = tested on: Staphylococcus epidermidis; assay: Antimicrobial activity against methicillin-susceptible coagulase-negative Staphylococcus epidermidis after 24 hrs by broth microdilution method; outline: as §1
[16] = tested on: Staphylococcus epidermidis; assay: Antimicrobial activity against methicillin-susceptible coagulase-negative Staphylococcus epidermidis assessed as susceptible isolates after 24 hrs by broth microdilution method
[17] = tested on: Staphylococcus haemolyticus; assay: Antimicrobial activity against methicillin-resistant coagulase-negative Staphylococcus haemolyticus assessed as susceptible isolates after 24 hrs by broth microdilution method
[18] = Staphylococcus epidermidis, 24 h
[19] = Staphylococcus haemolyticus, 24 h

Molecule	MIC50 [1]	MIC90 [1]	MBC50 [2]	Activity [3]	Activity [4]	Activity [5]	Activity [6]	Activity [7]	MBC50 [8]	MBC50 [9]	MIC50 [10]	MIC90 [10]	Activity [11]	Activity [12]	Activity [13]	Activity [14]	MIC50 [15]	MIC90 [15]	Activity [16]	Activity [17]	other results
CC[C@H]1OC(=O)[C@H](C)[C@@H](O[C@H]2C[C@@](C)(OC)[C@@H](O)[C@H](C)O2)[C@H](C)[C@@H](O[C@@H]2O[C@H](C)C[C@H](N(C)C)[C@H]2O)[C@](C)(O)C[C@@H](C)C(=O)[C@H](C)[C@@H](O)[C@]1(C)O [ERYTHROMYCIN]	32 µg/mL (≈ 43.6 µM)	64 µg/mL (≈ 87.2 µM)	32 µg/mL (≈ 43.6 µM)	40%	27%	50%	50%	23%	32 µg/mL (≈ 43.6 µM)	32 µg/mL (≈ 43.6 µM)	16 µg/mL (≈ 21.8 µM)	32 µg/mL (≈ 43.6 µM)	74%	74%	15%	15%	0.5 µg/mL (≈ 0.681 µM)	16 µg/mL (≈ 21.8 µM)	50%	11%	MBC ([2]; Mammaliicoccus sciuri, 24 h): 1 µg/mL (≈ 1.36 µM); MBC [8, 18]: 1 µg/mL (≈ 1.36 µM); MBC [9, 19]: 1 µg/mL (≈ 1.36 µM); MIC [15]: 0.5 µg/mL (≈ 0.681 µM)
CN(C)[C@@H]1C(O)=C(C(N)=O)C(=O)[C@@]2(O)C(O)=C3C(=O)c4c(O)cccc4[C@@](C)(O)[C@H]3C[C@@H]12 [TETRACYCLINE]	16 µg/mL (≈ 36 µM)	32 µg/mL (≈ 72 µM)	4 µg/mL (≈ 9 µM)	11%	12%	69%	69%	19%	4 µg/mL (≈ 9 µM)	4 µg/mL (≈ 9 µM)	1 µg/mL (≈ 2.25 µM)	64 µg/mL (≈ 144 µM)	75%	75%	7%	7%	0.5 µg/mL (≈ 1.13 µM)	32 µg/mL (≈ 72 µM)	69%	18%	MBC ([2]; Mammaliicoccus sciuri, 24 h): 0.5 µg/mL (≈ 1.13 µM); MBC [8, 18]: 0.5 µg/mL (≈ 1.13 µM); MBC [9, 19]: 0.5 µg/mL (≈ 1.13 µM); MIC [15]: 0.5 µg/mL (≈ 1.13 µM)
CN[C@H](CC(C)C)C(=O)N[C@H]1C(=O)N[C@@H](CC(N)=O)C(=O)N[C@H]2C(=O)N[C@H]3C(=O)N[C@H](C(=O)N[C@H](C(=O)O)c4cc(O)cc(O)c4-c4cc3ccc4O)[C@H](O)c3ccc(c(Cl)c3)Oc3cc2cc(c3O[C@@H]2O[C@H](CO)[C@@H](O)[C@H](O)[C@H]2O[C@H]2C[C@](C)(N)[C@H](O)[C@H](C)O2)Oc2ccc(cc2Cl)[C@H]1O [VANCOMYCIN]	0.5 µg/mL (≈ 0.345 µM)	0.5 µg/mL (≈ 0.345 µM)	2 µg/mL (≈ 1.38 µM)	0%	0%	100%	100%	0%	2 µg/mL (≈ 1.38 µM)	2 µg/mL (≈ 1.38 µM)	0.125 µg/mL (≈ 0.0863 µM)	2 µg/mL (≈ 1.38 µM)	0%	0%	0%	0%	0.25 µg/mL (≈ 0.173 µM)	1 µg/mL (≈ 0.69 µM)	100%	100%	MBC90 [2]: 4 µg/mL (≈ 2.76 µM); MBC ([2]; Mammaliicoccus sciuri, 24 h): 0.5 µg/mL (≈ 0.345 µM); MBC90 [8]: 4 µg/mL (≈ 2.76 µM); MBC [8, 18]: 0.5 µg/mL (≈ 0.345 µM); MBC90 [9]: 4 µg/mL (≈ 2.76 µM); MBC [9, 19]: 0.5 µg/mL (≈ 0.345 µM); MIC [10]: 0.125 µg/mL (≈ 0.0863 µM)
GENTAMICIN	32 µg/mL	64 µg/mL	8 µg/mL	48%	27%	73%	73%	0%	8 µg/mL	8 µg/mL	8 µg/mL	64 µg/mL	48%	48%	7%	7%	0.125 µg/mL	32 µg/mL	73%	45%	MBC [2]: 0.25 µg/mL; MBC90 [2]: 128 µg/mL; MBC [8]: 0.25 µg/mL; MBC90 [8]: 128 µg/mL; MBC [9]: 0.25 µg/mL; MBC90 [9]: 128 µg/mL
C[C@H]1COc2c(N3CCN(C)CC3)c(F)cc3c(=O)c(C(=O)O)cn1c23.C[C@H]1COc2c(N3CCN(C)CC3)c(F)cc3c(=O)c(C(=O)O)cn1c23.O [LEVOFLOXACIN]	8 µg/mL	128 µg/mL	4 µg/mL	15%	4%	96%	96%	0%	4 µg/mL	4 µg/mL	0.25 µg/mL	4 µg/mL	59%	59%	15%	15%	0.25 µg/mL	0.5 µg/mL	96%	26%	MBC90 [2]: 16 µg/mL; MBC ([2]; Mammaliicoccus sciuri, 24 h): 0.5 µg/mL; MBC90 [8]: 16 µg/mL; MBC [8, 18]: 0.5 µg/mL; MBC90 [9]: 16 µg/mL; MBC [9, 19]: 0.5 µg/mL; MIC [10]: 0.25 µg/mL; MIC [15]: 0.25 µg/mL

— ChEMBL document CHEMBL1649231, “In vitro activities of panduratin A against clinical Staphylococcus strains” (2009)
